Measurements: paper PMC5672994 (Molecular Imaging, 2017)

Key:
[1] = system: PSMA(+) LNCaP tumors; assay: Small-animal PET imaging in mice bearing subcutaneous LNCaP tumors; assay type: in vivo; conditions: for peak (maximum) kidney uptake / time of peak kidney uptake postadministration: dynamic PET kidney TAC; for absolute tumor uptake, fold lower in comparison to ^68Ga-1 / specificity of tumor accumulation: PET; for specificity of tumor accumulation: PSMA(+) LNCaP tumors, blocking with PMPA 20 nmol/mouse; for peak tumor uptake: subcutaneous LNCaP tumor, iv
Method in brief: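 Athymic Balb/c nude mice carried LNCaP xenografts (5.0 million cells sc, right shoulder, in Matrigel 1:1), imaged at ~200-300 mg. Dosing was by iv tail vein in PBS pH7.4: static 15.4-18.7 MBq (~0.56-0.68 nmol), dynamic ~28 MBq. Mice were under isoflurane. Dynamic scans ran 3500 s; static scans at 0.5, 1, 2 and 3 h. Decay-corrected VOI %ID/g was taken. Blocking used coinjected PMPA 20 nmol/mouse (n = 3).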

[2] = Lipophilicity; assay type: physicochemical; conditions: shake-flask
[3] = Stability of formulated radiotracer in saline or PBS; assay type: physicochemical; conditions: incubation in saline or PBS at 37°C for over 4 hours
[4] = Metabolism in vivo; conditions: mice, 15 minutes after injection, HPLC
Method in brief: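 Mice (n = 2/group) received 7.3-11.1 MBq (0.3-0.4 nmol) of ⁶⁸Ga-radiotracer in PBS by tail-vein injection and were killed at 15 min. Heparinized blood was spun at 1700 g for 5 min. Plasma was ultrafiltered (30 kDa cutoff, 9660 g, 10 min). Filtrate and protein fractions were gamma-counted, and filtrate aliquots were analysed by RP-HPLC for metabolites.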

In the case of `O=C([O-])CN(CCN(CC(=O)[O-])Cc1cc(CCC(=O)NCCCCCC(=O)NCCCC[C@H](NC(=O)N[C@@H](CCC(=O)O)C(=O)O)C(=O)O)ccc1[O-])Cc1cc(CCC(=O)O)ccc1[O-].[68Ga+3].[OH3+]` [^68Ga-1, ^68Ga-HBED-CC-PSMA, reference compound], the “peak (maximum) kidney uptake” value [1] is reported as “around 30 %ID/g”, the “time of peak kidney uptake postadministration” value [1] is reported as ~500 s and the “tumor-associated radioactivity after 3500 seconds” value ([1]; dynamic PET, LNCaP tumor) is reported as > 8.0 %ID/g. For the same molecule, the “LogD (n-octanol: PBS pH7.4)” value [2] was −4.06 ± 0.10.
In the case of ^68Ga-DFO-pNCS-Bn-PSMA [^68Ga-7], the “stability with respect to changes in RCP” value [3] is reported as “stable”, the “radiotracer intact in soluble fraction of the blood pool” value [4] is reported as 100% and the “absolute tumor uptake, fold lower in comparison to ^68Ga-1” value ([1]; LNCaP tumor) is reported as ~2.5 fold. For the same molecule, the “specificity of tumor accumulation” value [1] was “specific accumulation”, the “peak (maximum) kidney uptake” value [1] was ~50 %ID/g and the “time of peak kidney uptake postadministration” value [1] was ~1400 s. The “tumor-associated radioactivity after 3500 seconds” value ([1]; dynamic PET, LNCaP tumor) was 2.90 ± 0.46 %ID/g, the peak tumor uptake ([1]; dynamic PET) was 3.5-4.0 %ID/g and the “tumor-associated activity retained for up to 3 hours” value ([1]; static PET, LNCaP tumor) was 2.5-3.5 %ID/g. For the same molecule, the “LogD (n-octanol: PBS pH7.4)” value [2] was −2.60 ± 0.02.
In the case of ^68Ga-DFO-Nsucc-PSMA [^68Ga-4], the “stability with respect to changes in RCP” value [3] is reported as “stable”, the “radiotracer intact in soluble fraction of the blood pool” value [4] is reported as 100% and the “absolute tumor uptake, fold lower in comparison to ^68Ga-1” value ([1]; LNCaP tumor) is reported as ~10 fold. For the same molecule, the “specificity of tumor accumulation” value [1] was “specific accumulation”, the “time of peak tumor uptake postadministration” value ([1]; dynamic PET, LNCaP tumor) was 5 to 10 min and the peak tumor uptake ([1]; dynamic PET) was 3-4 %ID/g. For the same molecule, the “absolute tumor uptake after 3 hours postadministration” value ([1]; static PET, LNCaP tumor) was 0.8-1.2 %ID/g and the “LogD (n-octanol: PBS pH7.4)” value [2] was −3.24 ± 0.05.
